In series [1] the test system is Streptococcus pneumoniae. Nature of the series: Antibacterial activity against Streptococcus pneumoniae-M after 24 hrs by microdilution method. In kind it is functional. Put shortly:
(§1)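 Broth microdilution in Mueller–Hinton medium run on an automated liquid handler. Compounds dissolved in DMF (5 mg/ml stock) and tested in medium from 64 to 0.125 µg/ml. Plates incubated 24 h at 37 °C, then growth read as absorbance at 600 nm. MIC taken as the concentration giving 90% growth inhibition.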
In general terms: Dilution methods test growth across graded concentrations, often in twofold steps.

In series [2] the test system is Staphylococcus aureus. Nature of the series: Antibacterial activity against Staphylococcus aureus-M after 24 hrs by microdilution method. In kind it is functional. Put shortly: as §1
Series [3] relates to Streptococcus pyogenes. Nature of the series: Antibacterial activity against Streptococcus pyogenes-M after 24 hrs by microdilution method. In kind it is functional. Put shortly: as §1
The test system of series [4] is Staphylococcus aureus. As to the kind of experiment: Antibacterial activity against Staphylococcus aureus-cMLS after 24 hrs by microdilution method. In kind it is functional. Put shortly:
as §1

Series [5] relates to Saccharomyces cerevisiae. As to the kind of experiment: Toxicity against Saccharomyces cerevisiae. In kind it is organism-based. The note with it: in vivo. Put shortly: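 Yeast used as a surrogate for eukaryotic cell toxicity. Microdilution in Mueller–Hinton medium with compound from a DMF stock (5 mg/ml), final range 64 to 0.125 µg/ml. Incubated 24 h at 37 °C, with optical density read at 600 nm. MIC defined as the concentration inhibiting growth by 90%.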

Series [6] has as its system Haemophilus influenzae. Nature of the series: Antibacterial activity against Haemophilus influenzae after 24 hrs by microdilution method. In kind it is functional. Put shortly:
as §1

The test system of series [7] is Streptococcus pneumoniae. As to the kind of experiment: Antibacterial activity against Streptococcus pneumoniae after 24 hrs by microdilution method. In kind it is functional. Put shortly: as §1
Series [8] deals with Streptococcus pyogenes. As to the kind of experiment: Antibacterial activity against Streptococcus pyogenes after 24 hrs by microdilution method. In kind it is functional. Put shortly: as §1

This note sets out measurements from ChEMBL document CHEMBL1143064, “Novel 9a-carbamoyl- and 9a-thiocarbamoyl-3-decladinosyl-6-hydroxy and 6-methoxy derivatives of 15-membered macrolides” (Bioorg Med Chem, 2007).

≈ marks a conversion by molar mass, not a printed value.

Take `CCNC(=O)N1C[C@H](C)C[C@@](C)(O)[C@H](O[C@@H]2O[C@H](C)C[C@H](N(C)C)[C@H]2O)[C@@H](C)[C@H](O)[C@@H](C)C(=O)O[C@H](CC)[C@@](C)(O)[C@H](O)[C@H]1C`: the MIC in series [1], in series [2], in series [3], in series [4], in series [6] and in series [7] was over 64 µg/mL throughout. This compound also came in with an MIC in series [8] of over 64 µg/mL. For the same compound, in series [5], the Activity entry was “Non-toxic”.
As to `CC[C@H]1OC(=O)[C@H](C)C(=O)[C@H](C)[C@@H](O[C@@H]2O[C@H](C)C[C@H](N(C)C)[C@H]2O)[C@](C)(OC)C[C@@H](C)CN(C(=O)Nc2ccc(Cl)cc2Cl)[C@H](C)[C@@H](O)[C@]1(C)O`, the MIC is 8 µg/mL (≈ 10.3 µM) in series [1]; over 64 µg/mL in series [2]; over 64 µg/mL in series [3]; over 64 µg/mL in series [4]; over 64 µg/mL in series [6]; 8 µg/mL (≈ 10.3 µM) in series [7]. Besides, the MIC in series [8] was found to be 16 µg/mL (≈ 20.6 µM). The Activity entry in series [5] was “Non-toxic”.
For `CC[C@H]1OC(=O)/C(C)=C\[C@H](C)[C@@H](O[C@@H]2O[C@H](C)C[C@H](N(C)C)[C@H]2O)[C@](C)(OC)C[C@@H](C)CN(C(=O)Nc2ccc(Cl)cc2Cl)[C@H](C)[C@@H](O)[C@]1(C)O`, the MIC in series [1] is 16 µg/mL (≈ 21 µM); in series [2] it was over 64 µg/mL; in series [3], over 64 µg/mL; in series [4], over 64 µg/mL; in series [6], over 64 µg/mL; in series [7], 8 µg/mL (≈ 10.5 µM). Also, the MIC in series [8] came to 32 µg/mL (≈ 42.1 µM). Moreover, the Activity entry in series [5] is recorded as “Non-toxic”.
Consider `CC[C@H]1OC(=O)[C@H](C)[C@@H](O)[C@H](C)[C@@H](O[C@@H]2O[C@H](C)C[C@H](N(C)C)[C@H]2O)[C@](C)(O)C[C@@H](C)CN(C(=O)NCc2ccccc2)[C@H](C)[C@@H](O)[C@]1(C)O`, for which the MIC in series [1], in series [2], in series [3], in series [4], in series [6] and in series [7] was over 64 µg/mL in each case. In series [8], this compound returned an MIC of over 64 µg/mL. Also, the Activity result in series [5] is on record as “Non-toxic”.
On to `CC[C@H]1OC(=O)[C@H](C)C2O[C@@](C)(C[C@@H](C)CN(C(=O)NC(C)C)[C@H](C)[C@@H](O)[C@]1(C)O)[C@H](O[C@@H]1O[C@H](C)C[C@H](N(C)C)[C@H]1O)[C@H]2C`, for which the MIC in series [1], in series [2], in series [3], in series [4], in series [6] and in series [7] was over 64 µg/mL each time. In series [8], this compound showed an MIC of over 64 µg/mL. Moreover, the Activity result in series [5] was “Non-toxic”.
In the case of `CC[C@H]1OC(=O)[C@H](C)C2(O)O[C@@](C)(C[C@@H](C)CN(C(=O)NC(C)C)[C@H](C)[C@@H](O)[C@]1(C)O)[C@H](O[C@@H]1O[C@H](C)C[C@H](N(C)C)[C@H]1O)[C@H]2C`, the MIC in series [1], in series [2], in series [3], in series [4], in series [6] and in series [7] was over 64 µg/mL throughout. The compound also returned an MIC in series [8] of over 64 µg/mL. Further, the Activity result in series [5] is given as “Non-toxic”.
Regarding `CC[C@H]1OC(=O)[C@H](C)[C@@H](O)[C@H](C)[C@@H](O[C@@H]2O[C@H](C)C[C@H](N(C)C)[C@H]2O)[C@](C)(OC)C[C@@H](C)CN(C(=O)NC(C)C)[C@H](C)[C@@H](O)[C@]1(C)O`, the MIC in series [1] is over 64 µg/mL; in series [2], over 64 µg/mL; in series [3], over 64 µg/mL; in series [4] it was over 64 µg/mL; in series [6], over 64 µg/mL; in series [7], 32 µg/mL (≈ 47.3 µM). The MIC in series [8] was over 64 µg/mL. The Activity entry in series [5] was “Non-toxic”.
In the case of `CC[C@H]1OC(=O)[C@H](C)[C@@H](O)[C@H](C)[C@@H](O[C@@H]2O[C@H](C)C[C@H](N(C)C)[C@H]2O)[C@](C)(O)C[C@@H](C)CN(C(=O)Nc2cccc(C(F)(F)F)c2)[C@H](C)[C@@H](O)[C@]1(C)O`, the MIC in series [1], in series [2], in series [3], in series [4], in series [6] and in series [7] was over 64 µg/mL each time. This compound also gave an MIC in series [8] of over 64 µg/mL. In addition, the Activity result in series [5] is “Non-toxic”.
Consider `CC[C@H]1OC(=O)[C@H](C)[C@@H](O[C@H]2C[C@@](C)(OC)[C@@H](O)[C@H](C)O2)[C@H](C)[C@@H](O[C@@H]2O[C@H](C)C[C@H](N(C)C)[C@H]2O)[C@](C)(OC)C[C@@H](C)CN[C@H](C)[C@@H](O)[C@]1(C)O`, for which the MIC is 16 µg/mL (≈ 21.4 µM) in series [1]; over 64 µg/mL in series [2]; 16 µg/mL (≈ 21.4 µM) in series [3]; over 64 µg/mL in series [4]; 8 µg/mL (≈ 10.7 µM) in series [6]; 0.5 µg/mL (≈ 0.668 µM) in series [7]. In series [8], this compound came in with an MIC of 1 µg/mL (≈ 1.34 µM). In series [5], the Activity result is “Non-toxic”.
Take `CC[C@H]1OC(=O)[C@H](C)[C@@H](O[C@H]2C[C@@](C)(OC)[C@@H](O)[C@H](C)O2)[C@H](C)[C@@H](O[C@@H]2O[C@H](C)C[C@H](N(C)C)[C@H]2O)[C@](C)(O)C[C@@H](C)C(=O)[C@H](C)[C@@H](O)[C@]1(C)O` [ERYTHROMYCIN]: the MIC in series [1] is 8 µg/mL (≈ 10.9 µM); in series [2] it was over 64 µg/mL; in series [3], 8 µg/mL (≈ 10.9 µM); in series [4] it was over 64 µg/mL; in series [6], 4 µg/mL (≈ 5.45 µM); in series [7] it was 0.125 µg/mL (≈ 0.17 µM). The same compound displayed an MIC in series [8] of 0.125 µg/mL (≈ 0.17 µM).
For `CC[C@H]1OC(=O)[C@H](C)C(=O)[C@H](C)[C@@H](O[C@@H]2O[C@H](C)C[C@H](N(C)C)[C@H]2O)[C@](C)(OC)C[C@@H](C)CN(C(=O)NC(C)C)[C@H](C)[C@@H](O)[C@]1(C)O`, the MIC in series [1] is over 64 µg/mL; in series [2], over 64 µg/mL; in series [3], over 64 µg/mL; in series [4], over 64 µg/mL; in series [6], over 64 µg/mL; in series [7], 8 µg/mL (≈ 11.9 µM). The compound also came in with an MIC in series [8] of 16 µg/mL (≈ 23.7 µM). Also, in series [5], the Activity result is given as “Non-toxic”.
As for `CC[C@H]1OC(=O)[C@H](C)C2O[C@@](C)(C[C@@H](C)CN(C(=O)Nc3ccc(Cl)cc3Cl)[C@H](C)[C@@H](O)[C@]1(C)O)[C@H](O[C@@H]1O[C@H](C)C[C@H](N(C)C)[C@H]1O)[C@H]2C`, the MIC in series [1], in series [2], in series [3], in series [4], in series [6] and in series [7] was over 64 µg/mL in each case. In series [8], this compound displayed an MIC of over 64 µg/mL. Further, in series [5], the Activity result is “Non-toxic”.
In the case of `CC[C@H]1OC(=O)/C(C)=C\[C@H](C)[C@@H](O[C@@H]2O[C@H](C)C[C@H](N(C)C)[C@H]2O)[C@](C)(OC)C[C@@H](C)CN(C(=O)NC(C)C)[C@H](C)[C@@H](O)[C@]1(C)O`, the MIC in series [1] was over 64 µg/mL; in series [2], over 64 µg/mL; in series [3], over 64 µg/mL; in series [4], over 64 µg/mL; in series [6] it was over 64 µg/mL; in series [7], 8 µg/mL (≈ 12.2 µM). The same compound gave an MIC in series [8] of 16 µg/mL (≈ 24.3 µM). Further, the Activity entry in series [5] is recorded as “Non-toxic”.
On to `CC[C@H]1OC(=O)[C@H](C)C2(O)O[C@@](C)(C[C@@H](C)CN(C(=O)Nc3ccc(Cl)cc3Cl)[C@H](C)[C@@H](O)[C@]1(C)O)[C@H](O[C@@H]1O[C@H](C)C[C@H](N(C)C)[C@H]1O)[C@H]2C`, for which the MIC in series [1], in series [2], in series [3], in series [4], in series [6] and in series [7] was over 64 µg/mL throughout. The same compound had an MIC in series [8] of over 64 µg/mL. In addition, in series [5], the Activity entry is “Non-toxic”.
Take `CC[C@H]1OC(=O)[C@H](C)[C@@H](O)[C@H](C)[C@@H](O[C@@H]2O[C@H](C)C[C@H](N(C)C)[C@H]2O)[C@](C)(O)C[C@@H](C)CN(C(=O)Nc2ccccc2C(F)(F)F)[C@H](C)[C@@H](O)[C@]1(C)O`: the MIC in series [1], in series [2], in series [3], in series [4], in series [6] and in series [7] was over 64 µg/mL in each case. Besides, the MIC in series [8] was over 64 µg/mL. Also, the Activity entry in series [5] is “Non-toxic”.
Consider `C=CCNC(=S)N1C[C@H](C)C[C@@](C)(O)[C@H](O[C@@H]2O[C@H](C)C[C@H](N(C)C)[C@H]2O)[C@@H](C)[C@H](O)[C@@H](C)C(=O)O[C@H](CC)[C@@](C)(O)[C@H](O)[C@H]1C`, for which the MIC in series [1], in series [2], in series [3], in series [4], in series [6] and in series [7] was over 64 µg/mL throughout. For the same compound, the MIC in series [8] was over 64 µg/mL. For the same compound, the Activity result in series [5] was “Non-toxic”.
`CC[C@H]1OC(=O)[C@H](C)[C@@H](O)[C@H](C)[C@@H](O[C@@H]2O[C@H](C)C[C@H](N(C)C)[C@H]2O)[C@](C)(O)C[C@@H](C)CN(C(=S)Nc2cccc(C(F)(F)F)c2)[C@H](C)[C@@H](O)[C@]1(C)O`: the MIC in series [1], in series [2], in series [3], in series [4], in series [6] and in series [7] was over 64 µg/mL throughout. The compound further gave an MIC in series [8] of over 64 µg/mL. For the same compound, the Activity result in series [5] is listed as “Non-toxic”.
